The text below walks through data of ChEMBL document CHEMBL3132813, “Exploring novel strategies for AIDS protozoal pathogens: α-helix mimetics targeting a key allosteric protein-protein interaction in C. hominis TS-DHFR” (Medchemcomm, 2013).

Molecules are shown by their SMILES.

Test [1] has as its target T1, Dihydrofolate reductase (Homo sapiens, UniProt P00374).
T1 sequence (P00374 whole entry): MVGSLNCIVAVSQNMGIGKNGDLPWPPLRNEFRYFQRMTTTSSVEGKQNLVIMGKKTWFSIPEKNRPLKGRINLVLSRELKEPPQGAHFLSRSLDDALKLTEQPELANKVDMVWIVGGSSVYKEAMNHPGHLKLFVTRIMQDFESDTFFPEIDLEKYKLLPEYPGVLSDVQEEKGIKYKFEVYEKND
Kind of test: Inhibition of human DHFR. The method in brief:
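Steady-state spectrophotometric assay at 340 nm, run separately for DHFR and TS reactions. Compound preincubated 30 min with enzyme and substrates before starting the reaction. Identical enzyme and ligand concentrations for all targets. DMSO-matched blank; rates normalized to it. IC50 as mean ± standard deviation.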

The test system of test [2] is Cryptosporidium hominis. Kind of test: Inhibition of DHFR activity of Cryptosporidium hominis thymidylate synthase-dihydrofolate reductase beta face mutant by steady state kinetic assay relative wild type TS-DHFR. The method in brief:
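Bifunctional TS–DHFR enzymes (wild type and crossover-helix mutants) were over-expressed in E. coli BL21 and purified. DHFR activity was followed at 340 nm by steady-state spectroscopy. Enzyme and substrates were preincubated with mimetic for 30 min before starting the reaction. Rates were normalized to a matched DMSO blank. Enzyme and ligand concentrations were the same for each target, and IC50 was given as mean ± SD.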

Test [3] can be described thus: Inhibition of DHFR activity of Cryptosporidium hominis thymidylate synthase-dihydrofolate reductase beta face mutant by steady state kinetic assay. An outline of the steps: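 Recombinant bifunctional TS–DHFR, Beta Face crossover-helix mutant, expressed in E. coli BL21. DHFR reaction was followed spectroscopically at 340 nm under steady-state conditions. Helix mimetic was added from a DMSO stock and preincubated with enzyme and substrates for 30 minutes before the reaction was started. Rates were normalized to a matched DMSO blank and fit as dose–response to give the IC50, reported as mean ± SD.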

As a reminder, the IC50 is the concentration at which inhibition is half-maximal. Take `CC(C)CN(C(=O)Nc1ccc(CCC(=O)O)cc1Cc1ccccc1)C(=O)c1ccc(OCC(=O)O)c(Cc2ccccc2)c1`: the IC50 is above 1000 µM in test [1] and 18 µM in test [3]. Besides, in test [2], the Ratio IC50 was 10.
